Consider 22 compounds from ChEMBL document CHEMBL3259708, “Thienoquinolines as novel disruptors of the PKCε/RACK2 protein-protein interaction” (J Med Chem, 2014).

For one experiment, the target named is T1, Protein kinase C epsilon type (Homo sapiens) (UniProt Q02156).
T1 sequence (whole entry): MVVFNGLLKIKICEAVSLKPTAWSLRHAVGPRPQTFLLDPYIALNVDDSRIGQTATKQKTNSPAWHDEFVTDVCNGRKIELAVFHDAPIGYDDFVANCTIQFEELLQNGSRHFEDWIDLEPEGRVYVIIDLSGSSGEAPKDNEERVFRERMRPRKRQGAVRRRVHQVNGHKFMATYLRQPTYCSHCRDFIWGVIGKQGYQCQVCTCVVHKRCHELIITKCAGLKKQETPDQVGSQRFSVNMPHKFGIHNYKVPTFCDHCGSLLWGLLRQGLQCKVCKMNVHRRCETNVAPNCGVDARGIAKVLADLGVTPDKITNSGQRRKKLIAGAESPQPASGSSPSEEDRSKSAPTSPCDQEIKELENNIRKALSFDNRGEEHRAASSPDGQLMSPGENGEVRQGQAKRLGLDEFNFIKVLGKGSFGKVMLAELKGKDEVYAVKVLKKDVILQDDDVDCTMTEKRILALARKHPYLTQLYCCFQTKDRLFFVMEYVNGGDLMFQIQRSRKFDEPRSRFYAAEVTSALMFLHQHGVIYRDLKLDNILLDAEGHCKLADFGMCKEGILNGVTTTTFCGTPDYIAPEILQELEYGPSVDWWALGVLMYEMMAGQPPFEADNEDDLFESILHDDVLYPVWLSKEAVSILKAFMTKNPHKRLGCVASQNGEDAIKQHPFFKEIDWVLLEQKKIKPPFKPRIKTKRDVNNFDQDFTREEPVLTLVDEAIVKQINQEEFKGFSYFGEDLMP
As to the kind of experiment: (§1) Inhibition of recombinant PKCepsilon (unknown origin)-MBP-tagged RACK2 interaction after 1 hr by ELISA-based assay relative to untreated control. Also noted: residual binding, % of control: concentration or dose not given beside the values. The conditions noted are these: values are per cent of control. In outline: (§2)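 ELISA: plates coated with 100 ng recombinant PKCε in 20 mM Tris-HCl/100 mM NaCl pH 7.5 overnight at 4 °C, blocked with 3% BSA; PKCε activated 10 min at 30 °C with 60 μg/mL phosphatidylserine and 100 nM TPA; RACK2-MBP preincubated with agent 30 min, then 500 ng added for 1 h binding; anti-RACK2/HRP detection, ABTS at 420 nm; four experiments, quadruplicates, normalized to control; IC50 via CalcuSyn.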
On the technique in general: An ELISA detects its analyte on a solid surface through an enzyme-linked reagent.
Regarding `COc1ccc2cc3c(N)c(C(=O)Nc4c(C)cccc4C)sc3nc2c1`, the residual binding, % of control amounted to 60.8%.

For the compound `CCOc1ccc2nc(NC(=O)c3sc4nc5cc(OC)ccc5cc4c3N)sc2c1`, the residual binding, % of control was 37.7%.

Take `Nc1c(C(=O)Nc2cccc(Cl)c2)sc2nc3cc4c(cc3cc12)OCCO4`: the residual binding, % of control came out at 58%.

On to `COC(=O)c1cccc(NC(=O)c2sc3nc4cc5c(cc4cc3c2N)OCO5)c1`, for which the residual binding, % of control stood at 30.8%.

As for `C/C(=N\O)c1cccc(NC(=O)c2sc3nc4cc5c(cc4cc3c2N)OCCO5)c1`, the residual binding, % of control was determined as 46.2%.

With `C/C(=N\OCC(=O)O)c1cccc(NC(=O)c2sc3nc4cc5c(cc4cc3c2N)OCCO5)c1`, the residual binding, % of control was found to be 59.3%.

Regarding `CC(=O)c1cccc(NC(=O)c2cc3cc4cc5c(cc4nc3s2)OCO5)c1`, the residual binding, % of control was determined as 51.2%.

For `Nc1c(C(=O)Nc2cccc(Cl)c2Cl)sc2nc3cc4c(cc3cc12)OCCO4`, the residual binding, % of control is 57.6%.

Take `COC(=O)c1cccc(NC(=O)c2sc3nc4cc5c(cc4cc3c2N)OCCO5)c1`: the residual binding, % of control was found to be 90.9%.

As to `CCOc1ccc2nc3sc(C(=O)Nc4ccc(F)cc4)c(N)c3cc2c1`, the residual binding, % of control was 60.5%.

For the compound `CC(=O)c1cccc(NC(=O)c2cc3cc4cc5c(cc4nc3s2)OCCO5)c1`, the residual binding, % of control was 64.9%.

In the case of `CC(O)c1cccc(NC(=O)C2Sc3nc4cc5c(cc4cc3C2N)OCCO5)c1` (stereo not drawn), the residual binding, % of control was determined as 102%.

For the compound `CCOC(=O)Cc1csc(NC(=O)c2sc3nc4ccc(OCC)cc4cc3c2N)n1`, the residual binding, % of control turned out to be 32.4%.

With `CC(=O)c1cccc(NC(=O)c2sc3nc4cc5c(cc4cc3c2N)OCO5)c1`, the residual binding, % of control is 58.9%.

For the compound `CO/N=C(\C)c1cccc(NC(=O)c2sc3nc4cc5c(cc4cc3c2N)OCCO5)c1`, the residual binding, % of control is 48.3%.

For `CCOC(=O)c1cccc(NC(=O)c2sc3nc4ccc(OC)cc4cc3c2N)c1`, the residual binding, % of control came out at 29.6%.

Consider `CC(=O)c1ccc(NC(=O)c2sc3nc4cc5c(cc4cc3c2N)OCCO5)cc1`, for which the residual binding, % of control turned out to be 22.8%.

For `COc1ccc(NC(=O)c2sc3nc4ccccc4cc3c2N)cc1`, the residual binding, % of control was 42.7%.

As for `COc1ccc2nc3sc(C(=O)Nc4ccc(N5CCOCC5)cc4)c(N)c3cc2c1`, the residual binding, % of control is 32.9%.

A further experiment deals with T2, Protein kinase C epsilon type (Homo sapiens, UniProt Q02156).
T2 sequence (Q02156 whole entry): T1 sequence (whole entry)
The description is as §1.
Details: not given
The method, boiled down:
as §2
What is called IC50 is the concentration at which inhibition is half-maximal. Consider `CCOc1ccc2nc(NC(=O)c3sc4nc5cc(OC)ccc5cc4c3N)sc2c1`, for which the IC50 is 25.5 µM.

On to `O=C1NC(=O)N(Cc2ccccc2)C(=O)/C1=C\c1ccc2c(c1)OCO2`, for which the IC50 is 28.5 µM.

Consider H-EAVSLKPT-OH, for which the 50% inhibitory concentration (IC50) came to 1.02 µM.

For H-EAVSLKPTRRRRRRR-OH, the IC50 amounted to 1.02 µM.
